Data set [1] in a line: Cytotoxicity against human SKOV3 cells after 48 hrs by neutral red assay. The format is cell-based. The conditions noted are these: sk-ov-3, 48 h. Summed up: (§1)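 Cells were exposed to peptides up to a highest tested concentration of 10 μg/mL, using a previously reported cytotoxicity protocol.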
Data set [2] has as its system Mycobacterium intracellulare. Put plainly: Antimicrobial activity against Mycobacterium intracellulare ATCC 23068 after 70 to 74 hrs by Alamar Blue method. The format is functional, organism-based.
For data set [3], the system named is Cryptococcus neoformans. Put plainly: Antimicrobial activity against Cryptococcus neoformans ATCC 90113 assessed as complete killing after 70 to 74 hrs by CLSI method. The format is functional.
Another data set has as its system SK-MEL. Put plainly: Cytotoxicity against human SK-MEL cells after 48 hrs by neutral red assay. The format is cell-based. The gist of the method: as §1
In another data set the test system is Vero. Put plainly: Cytotoxicity against African green monkey Vero cells after 48 hrs by neutral red assay. The format is cell-based. The conditions noted are these: chlorocebus sabaeus. Summed up:
as §1

Data set [4] is described as follows: Cytotoxicity against pig LLC-PK cells after 48 hrs by neutral red assay. The format is cell-based, Sus scrofa. Summed up: as §1
For another data set, the system named is KB. Put plainly: Cytotoxicity against human KB cells after 48 hrs by neutral red assay. The format is cell-based. Summed up: as §1
In the next data set the test system is BT-549. Kind of data set: Cytotoxicity against human BT549 cells after 48 hrs by neutral red assay. The format is cell-based. The conditions noted are these: bt-549, 48 h. The gist of the method:
as §1

Data set [5] deals with Cryptococcus neoformans. Put plainly: Antimicrobial activity against Cryptococcus neoformans ATCC 90113 assessed as growth inhibition after 70 to 74 hrs by CLSI method. The format is functional, organism-based.
Data set [6] relates to Cryptococcus neoformans. Put plainly: Antimicrobial activity against Cryptococcus neoformans ATCC 90113 assessed as detectable growth after 70 to 74 hrs by CLSI method. The format is functional.
Data set [7] deals with Staphylococcus aureus. Put plainly: Antibacterial activity against Staphylococcus aureus ATCC 29213 assessed as absence of detectable growth. The format is functional. The gist of the method: (§2)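 Antibacterial susceptibility determined by the CLSI (formerly NCCLS) protocol. MIC is the lowest test concentration (μg/mL) allowing no detectable growth. MBC is the lowest test concentration killing 100% of the organism.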

For data set [8], the system named is Staphylococcus aureus. Put plainly: Antibacterial activity against methicillin-resistant Staphylococcus aureus ATCC 33591 assessed as 100% killing. The format is functional. Summed up: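 Testing followed the CLSI (formerly NCCLS) susceptibility protocol. MBC was taken as the lowest test concentration in μg/mL that kills 100% of the organism.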
Data set [9] deals with Staphylococcus aureus. Kind of data set: Antibacterial activity against Staphylococcus aureus ATCC 29213 assessed as 100% killing. The format is functional. Summed up:
as §2

Data set [10] deals with Staphylococcus aureus. Put plainly: Antibacterial activity against methicillin-resistant Staphylococcus aureus ATCC 33591 assessed as absence of detectable growth. The format is functional. The gist of the method:
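MIC was determined by the CLSI (formerly NCCLS) protocol. It was taken as the lowest test concentration in μg/mL allowing no detectable growth.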

Structures are written as SMILES. ≈ marks a conversion by molar mass, not a printed value. Calls of active or inactive are those of the source. Residues, ends and D or L forms follow the SMILES beside them. *: point of attachment. Boc = CC(C)(C)OC(=O)*; NHBn = c1ccc(CN*)cc1

Take `CC(C)(C)OC(=O)N[C@@H](Cc1cnc[nH]1)C(=O)N[C@@H](Cc1c[nH]c2ccccc12)C(=O)N[C@@H](Cc1cnc[nH]1)C(=O)NCc1ccccc1` (Boc-His-Trp-His-NHBn): the Activity (in [1]; with SK-MEL; with Vero; in data set [4]; with KB; in the data set with BT-549) was greater than 10 µg/mL in each case. In addition, the inhibition result in data set [2] was “inactive”. In addition, in the data set on Cryptococcus neoformans [3], the MFC was determined as 1.25 µg/mL (≈ 1.87 µM).

As a reminder, the MIC is the smallest concentration in the dilution series that meets the test's criterion for growth inhibition. On to `CC(C)(C)OC(=O)N[C@@H](Cc1cnc(C2CCCCC2)[nH]1)C(=O)N[C@@H](Cc1c[nH]c2ccccc12)C(=O)N[C@@H](Cc1cnc(C2CCCCC2)[nH]1)C(=O)NCc1ccccc1`, for which the Activity (in data set [1]; with SK-MEL; in the data set with Vero; in data set [4]; with KB; in the data set on BT-549) was greater than 10 µg/mL each time. The inhibition entry in [2] was “inactive”. Also, the MFC entry in the data set on Cryptococcus neoformans [3] was “inactive”. In addition, the IC50 result in the data set on Cryptococcus neoformans [5] is “Not Active”. For the same compound, in the data set with Cryptococcus neoformans [6], the MIC entry was “inactive”.

Turning to `C[C@@H]1[C@H](O)[C@@H](C)/C=C/C=C/C=C/C=C/C=C/C=C/C=C/[C@H](O[C@@H]2O[C@H](C)[C@@H](O)[C@H](N)[C@@H]2O)C[C@@H]2O[C@](O)(C[C@@H](O)C[C@@H](O)[C@H](O)CC[C@@H](O)C[C@@H](O)CC(=O)O[C@H]1C)C[C@H](O)[C@H]2C(=O)O` [AMPHOTERICIN B], the Activity (in data set [1]; with SK-MEL; in the data set with Vero; in data set [4]; in the data set with KB; in the data set on BT-549) was greater than 10 µg/mL in each case. Further, the inhibition result in data set [2] was “inactive”. Also, the MFC with Cryptococcus neoformans [3] came to 1.25 µg/mL (≈ 1.35 µM).

For the compound `CC(C)c1ncc(C[C@H](NC(=O)OC(C)(C)C)C(=O)N[C@@H](Cc2c[nH]c3ccccc23)C(=O)N[C@@H](Cc2cnc(C(C)C)[nH]2)C(=O)NCc2ccccc2)[nH]1`, the Activity (in data set [1]; in the data set on SK-MEL; in the data set on Vero; in data set [4]; with KB; in the data set with BT-549) was greater than 10 µg/mL throughout. Besides, the inhibition entry in data set [2] is “inactive”. In addition, the MFC entry in the data set with Cryptococcus neoformans [3] was “inactive”. In addition, the IC50 result in the data set with Cryptococcus neoformans [5] is given as “Not Active”. In the data set with Cryptococcus neoformans [6], the MIC result is “inactive”.

Take `O=C(O)c1cn(C2CC2)c2cc(N3CCNCC3)c(F)cc2c1=O` [CIPROFLOXACIN]: the inhibition result in [2] was “inactive”.

Take `CC(C)(C)c1ncc(C[C@H](NC(=O)[C@H](Cc2c[nH]c3ccccc23)NC(=O)[C@@H](N)Cc2cnc(C(C)(C)C)[nH]2)C(=O)NCc2ccccc2)[nH]1`: the Activity (in data set [1]; with SK-MEL; in the data set with Vero; in data set [4]; in the data set with KB; with BT-549) was greater than 10 µg/mL throughout. In addition, the inhibition result in [2] was “inactive”. Also, in the data set with Cryptococcus neoformans [3], the MFC turned out to be 20 µg/mL (≈ 29.4 µM).

Turning to `CC(C)(C)OC(=O)N[C@@H](Cc1cnc(C2CCCC2)[nH]1)C(=O)N[C@@H](Cc1c[nH]c2ccccc12)C(=O)N[C@@H](Cc1cnc(C2CCCC2)[nH]1)C(=O)NCc1ccccc1`, the Activity (in [1]; in the data set on SK-MEL; with Vero; in data set [4]; in the data set on KB; in the data set on BT-549) was greater than 10 µg/mL each time. Besides, the inhibition entry in data set [2] was “inactive”. The MFC result with Cryptococcus neoformans [3] was “inactive”. Further, in the data set on Cryptococcus neoformans [6], the MIC entry was “inactive”.

With `CC(C)c1ncc(C[C@H](NC(=O)[C@H](Cc2c[nH]c3ccccc23)NC(=O)[C@@H](N)Cc2cnc(C(C)C)[nH]2)C(=O)NCc2ccccc2)[nH]1`, the Activity (in data set [1]; in the data set on SK-MEL; with Vero; in data set [4]; with KB; in the data set on BT-549) was greater than 10 µg/mL throughout. Moreover, the inhibition entry in [2] was “inactive”. The MIC with Cryptococcus neoformans [6] stood at 20 µg/mL (≈ 30.7 µM).

For orientation: MBC means the lowest tested concentration that kills the bacteria rather than only halting them. As to `CC(C)(C)OC(=O)N[C@@H](Cc1cnc(C23CC4CC(CC(C4)C2)C3)[nH]1)C(=O)N[C@@H](Cc1c[nH]c2ccccc12)C(=O)N[C@@H](Cc1cnc(C23CC4CC(CC(C4)C2)C3)[nH]1)C(=O)NCc1ccccc1`, the Activity (in [1]; with SK-MEL; in the data set with Vero; in data set [4]; with KB; with BT-549) was greater than 10 µg/mL in each case. The inhibition result in data set [2] was “inactive”. The MIC with Staphylococcus aureus [7] was 20 µg/mL (≈ 21.4 µM). The MBC with Staphylococcus aureus [8] and in the data set with Staphylococcus aureus [9] was 20 µg/mL (≈ 21.4 µM) in each case.

Regarding `N[C@@H](Cc1cnc[nH]1)C(=O)N[C@@H](Cc1c[nH]c2ccccc12)C(=O)N[C@@H](Cc1cnc[nH]1)C(=O)NCc1ccccc1` (H-His-Trp-His-NHBn), the Activity (in data set [1]; in the data set on SK-MEL; with Vero; in data set [4]; with KB; in the data set on BT-549) was greater than 10 µg/mL each time. In data set [2], the inhibition result is “inactive”. Also, the MFC in the data set on Cryptococcus neoformans [3] was 10 µg/mL (≈ 17.6 µM).

With `CC(C)(C)OC(=O)N[C@@H](Cc1cnc(C(C)(C)C)[nH]1)C(=O)N[C@@H](Cc1c[nH]c2ccccc12)C(=O)N[C@@H](Cc1cnc(C(C)(C)C)[nH]1)C(=O)NCc1ccccc1`, the Activity (in data set [1]; in the data set with SK-MEL; with Vero; in data set [4]; with KB; with BT-549) was greater than 10 µg/mL in each case. Moreover, the inhibition result in data set [2] is “inactive”. In the data set with Cryptococcus neoformans [3], the MFC result is “inactive”. In addition, the IC50 entry in the data set with Cryptococcus neoformans [5] is reported as “Not Active”. The MIC result in the data set on Cryptococcus neoformans [6] is “inactive”.

As for `N[C@@H](Cc1cnc(C23CC4CC(CC(C4)C2)C3)[nH]1)C(=O)N[C@@H](Cc1c[nH]c2ccccc12)C(=O)N[C@@H](Cc1cnc(C23CC4CC(CC(C4)C2)C3)[nH]1)C(=O)NCc1ccccc1`, the Activity (in [1]; in the data set on SK-MEL; with Vero; in data set [4]; in the data set on KB; in the data set on BT-549) was greater than 10 µg/mL throughout. The inhibition result in data set [2] was “inactive”. Further, the figures for the MIC in the data set on Staphylococcus aureus [7], in the data set on Staphylococcus aureus [10] and in the data set with Cryptococcus neoformans [6] were 5 µg/mL (≈ 5.98 µM), 10 µg/mL (≈ 12 µM) and 0.63 µg/mL (≈ 0.754 µM), respectively.

Regarding `N[C@@H](Cc1cnc(C2CCCCC2)[nH]1)C(=O)N[C@@H](Cc1c[nH]c2ccccc12)C(=O)N[C@@H](Cc1cnc(C2CCCCC2)[nH]1)C(=O)NCc1ccccc1`, the Activity (in data set [1]; in the data set with SK-MEL; in the data set with Vero; in data set [4]; in the data set with KB; with BT-549) was greater than 10 µg/mL throughout. In addition, the inhibition result in data set [2] was “inactive”. Further, the MIC in the data set with Cryptococcus neoformans [6] came out at 1.25 µg/mL (≈ 1.71 µM).

With `N[C@@H](Cc1cnc(C2CCCC2)[nH]1)C(=O)N[C@@H](Cc1c[nH]c2ccccc12)C(=O)N[C@@H](Cc1cnc(C2CCCC2)[nH]1)C(=O)NCc1ccccc1`, the Activity (in data set [1]; in the data set with SK-MEL; with Vero; in [4]; with KB; in the data set on BT-549) was greater than 10 µg/mL each time. The inhibition entry in [2] was “inactive”. The MFC entry in the data set on Cryptococcus neoformans [3] is “inactive”. Besides, in the data set on Cryptococcus neoformans [5], the IC50 entry was “Not Active”. Moreover, in the data set on Cryptococcus neoformans [6], the MIC result is “inactive”.
